CAL PDZ FP-1 – CAL PDZ peptide-binding inhibitors, primary screen, biochemical, fluorescence polarization, Cer-tagged CAL PDZ, HTS | purified CAL PDZ, TMR-peptide fluorescence polarization, 1 h | AID 504414, 2011 | Golgi-associated PDZ and coiled-coil motif-containing protein (Homo sapiens), Q9HD26 | actives 0.02% (n = 330,000) | inhibition, % at 20 µM;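 active = highest replicate inhibition of at least 40%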
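Assay system – tagged CAL PDZ protein CerCALP, purified · Timing – 1 h at RT · Compound – single point, 20 µM · Measured by – fluorescence polarization from S- and P-plane intensities, G-factor corrected · Evaluation – inhibition from polarization loss · Probe or stimulus – TMR reporter peptide T*-PRC34 · Buffer or medium – pH 7.4 phosphate-saline buffer, reducing agent, detergent, IgG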
PGC1a acetyl inh – inhibitors of PGC1a acetylation signal, primary screen, cell-based, U2OS, AlphaScreen, inhibitor mode; AlphaScreen anti-acetyl-lysine; with virally co-expressed GCN5 acetyltransferase; inhibition, % at 15.6 µM; actives 0.17% (n = 350,000); AID 651687, 2012;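 active = every replicate shows inhibition of at least 40%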
ARNT TACC3 PPI – disruptors of ARNT/TACC3 protein interaction, primary screen, biochemical, AlphaScreen, single concentration; Transforming acidic coiled-coil-containing protein 3 (Homo sapiens), Q9Y6A5; AlphaScreen His-ARNT PAS-B/GST-TACC3 binding, luminescence; TACC3 fragment carries E629A point mutation; inhibition, % at 9.99 µM; actives 0.66% (n = 390,000); AID 623870, 2012;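 active = mean inhibition of replicates at least 50% and at least half of replicates each reaching 50%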
F508del corr – F508del CFTR correction, initial screen, CFBE line, single point | CFBE cells, YFP halide quenching; stimulated with forskolin plus potentiator P3; % fluorescence drop versus neutral controls | activity (quench increase), % at 7.58 µM | actives 0.36% (n = 350,000);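 active = mean added fluorescence quench of at least 8% versus neutral control, with both replicates also reaching 8%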;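 note: cells transiently co-express mutant CFTR-F508del with the halide-sensitive YFP; corrector assay measuring rescue of mutant channel to the surface after 24 h compound exposure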
miR122 inh – miR-122 Renilla sensor signal increase in Huh7, primary screen, miR-122 inhibitor project, cell-based, single point, plate reader | Huh7 miR-122 Renilla luciferase sensor, 48 h; neutral wells = 0, positive control = 100 | activation (reporter increase), % at 12.5 µM | actives 0.3% (n = 340,000);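 active = mean replicate activation score at least 90 and every replicate individually at or above 90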;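 note: higher luciferase means less miR-122 activity so hits act as miR-122 inhibitors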
CAL PDZ FP-2 – untagged CAL PDZ binding inhibitors, primary screen, biochemical, fluorescence polarization, HTS. Golgi-associated PDZ and coiled-coil motif-containing protein (Homo sapiens), Q9HD26. purified CAL PDZ, TMR-peptide fluorescence polarization, 1 h. inhibition, % at 24.9 µM. actives 0.92% (n = 300,000). AID 602252, 2012;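 active = mean inhibition of at least 30% with at least half of replicates also reaching 30%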
Numbers stand for hits; – = inactive; · = no result given; + = active, no number; ! = not confirmed by another sample; [ ] = remark or other dose. Most compounds without a hit are left out; they make up all but 1.7% or so of the library.

SMILES	CAL PDZ FP-1	PGC1a acetyl inh	ARNT TACC3 PPI	F508del corr	miR122 inh	CAL PDZ FP-2
O=C(NC(=S)Nc1ccc(S(=O)(=O)Nc2nccs2)cc1)c1ccccc1	–	–	–	·	–	–
CCNC(=O)[C@@H]1[C@@H](CO)[C@@H]2Cn3c(ccc(-c4ccccc4F)c3=O)[C@H]1N2S(C)(=O)=O	·	–	·	–	·	·
COc1cccc(OCCCCN2CC(C)OC(C)C2)c1 (stereo unspecified)	–	–	–	·	–	42.1
O=[N+]([O-])c1ccc(N=Nc2ccc(O)cc2O)cc1	–	–	–	·	–	–
COc1ccc(N2CCc3c(C)nc4c(OC)cc(OC)cc4c32)cc1	–	–	–	10.7	·	–
COc1ccc(-c2ccc3c(c2)C2CC3CCN2C(=O)OCc2ccccc2)cc1 (stereo unspecified)	–	–	–	–	–	–
CCCNC(=O)C[C@H]1CC[C@H]2[C@H](COc3ccc(NC(=O)c4cccc(C(F)(F)F)c4)cc3C(=O)N2C)O1	·	–	–	–	–	·
COc1cccc(S(=O)(=O)N[C@H]2CC[C@@H](CCn3cc(-c4ccccn4)nn3)O[C@H]2CO)c1	·	–	·	–	·	·
COc1cc2[nH]c(=S)nc(NCCc3ccc(S(N)(=O)=O)cc3)c2cc1OC	–	–	70.4	–	–	–
c1ccc2nc(N3CCCC3)c(N3CCCCC3)nc2c1	–	·	–	–	–	–
COc1ccccc1C(=O)Nc1ccc2c(c1)nc(CCNC(=O)c1ccco1)n2C	–	–	–	10	–	–
COc1cccc(CNS(=O)(=O)c2cc(Br)cc3c2N(C(C)=O)C(C)C3)c1 (stereo unspecified)	–	–	–	·	–	–
CC(C)CC(=O)Nc1cccc(-c2nc3ccccc3[nH]2)c1	–	–	–	–	158	–
COC(=O)c1ccc(NC(=O)c2c(C(=O)Nc3ccccc3)sc3nc(C)cc(=O)n23)cc1	–	·	–	–	·	99
CN(Cc1ccccc1)S(=O)(=O)c1ccc(NC(=S)NC(=O)C(C)(C)C)cc1	–	–	–	–	–	–
CC1CCN(S(=O)(=O)c2ccc([N+](=O)[O-])cc2)CC1	–	·	–	–	·	–
CCOc1ccc(C(=O)N/N=C/c2cccc3cccnc23)cc1	–	–	65	·	–	–
COc1cc(C2C3=C(COC3=O)OC(C)(C)Oc3cc4c(cc32)OCO4)cc(OC)c1OC (stereo unspecified)	–	–	–	–	114	–
Cc1ccc(C)c(S(=O)(=O)Nc2cc3c4c(c2)CCC(=O)N4CCC3)c1	–	–	–	–	218	·
Cc1ccccc1NC(=O)c1ccc(NS(=O)(=O)c2cc(C(C)(C)C)cc(C)c2C)cc1	–	·	–	–	320.8	–
COc1ccc(NC(=S)NC(=O)C2CCCCC2)cc1	–	·	–	–	·	–
C[C@@H]1CN([C@H](C)CO)C(=O)c2c(c3ccccc3n2C)-c2ccccc2CO[C@@H]1CN(C)C(=O)c1cc(Cl)cc(Cl)c1	·	–	·	–	·	·
Cc1ccc(CNC(=O)COC(=O)c2ccc(S(=O)(=O)N(C)C)cc2)cc1	–	–	–	8.1	–	–
COc1cc(/C=N/Nc2nc(=O)[nH]nc2C)cc([N+](=O)[O-])c1O	–	–	76	–	·	–
O=c1cc2c(nn1Cc1ccc(F)cc1)-c1ccccc1CC2	–	·	–	–	·	–
SMILES	CAL PDZ FP-1	PGC1a acetyl inh	ARNT TACC3 PPI	F508del corr	miR122 inh	CAL PDZ FP-2
CCOC(=O)C1=Nc2ccccc2C1=[N+]=[N-]	–	45	–	·	–	–
COc1cc2c[n+](C)c3c4ccccc4ccc3c2cc1OC	–	–	–	9.7	–	–
COC(=O)c1sc(-c2ccc(Cl)cc2)cc1N	–	–	–	–	–	55.1
CCS(=O)(=O)N1Cc2ccccc2CC1C(=O)NCC12CC3CC(CC(C3)C1)C2 (stereo unspecified)	–	–	–	·	256	–
CN(C)CCCNC(=O)C[C@@H]1CC[C@H](NS(=O)(=O)c2ccc(F)cc2)[C@@H](CO)O1	·	–	–	–	·	·
COc1ccc(NC(=O)N(C)C[C@H]2Oc3c(NS(=O)(=O)c4ccc(C)cc4)cccc3C(=O)N([C@H](C)CO)C[C@H]2C)cc1	·	–	–	–	–	·
CN1C(=O)c2cc(NC(=O)NCc3ccccc3)ccc2OC[C@@H]2O[C@H](CC(=O)NCC3CCCCC3)CC[C@@H]21	·	–	·	–	173[16.7 µM]	·
Cc1ccccc1-c1ccccc1[C@H]1[C@@H](C#N)N(C(=O)c2ccccc2)[C@H]1CO	·	–	·	–	·	·
O=C(C[C@@H]1C[C@@H]2c3cc(NC(=O)Nc4ccccc4F)ccc3O[C@@H]2[C@@H](CO)O1)NCc1ccc(Oc2ccccc2)cc1	·	84	–	–	–	·
O=C(O)CSc1nc2c(c(C(F)(F)F)n1)CCCC2	–	–	–	–	–	78.0!
COc1cccc(N2CCN(c3ncnc4c3[nH]c3ccc(F)cc34)CC2C)c1 (stereo unspecified)	–	77	–	·	–	–
O=C(NC(=S)NNC(=O)c1ccccc1O)c1cccnc1	–	·	67	–	·	–
C[C@@H]1CCCCO[C@@H](CN(C)C(=O)c2ccncc2)[C@H](C)CN([C@@H](C)CO)C(=O)c2cc(NC(=O)c3ccncc3)ccc2O1	·	–	–	–	–	·
O=C(C[C@H]1CC[C@H]2[C@@H](COC[C@@H](O)CN2Cc2cccc(F)c2)O1)NCCc1ccncc1	·	–	–	–	–	·
COc1cc(S(=O)(=O)N2CCOCC2)ccc1NC(=O)CSc1n[nH]c(=O)[nH]c1=O	–	·	–	–	144.1	–
CCN1C(C#N)=C(C#N)N=C(C)CC1(C)C	–	109	–	–	–	–
CC1CN(S(=O)(=O)c2ccc(CN3C(=O)c4cccnc4C3=O)s2)c2ccccc2O1 (stereo unspecified)	–	–	–	–	–	52
O=C(CSCC(=O)NN=Cc1ccccc1O)NN=Cc1ccccc1O	–	–	·	–	–	·
O=S(=O)(Cc1ccccc1)N1CCCCN2[C@H](C1)[C@H](c1ccc(C#Cc3ccccc3)cc1)[C@@H]2CO	·	–	–	–	–	·
O=C(Nc1ccc2c(c1)[C@@H]1C[C@H](CC(=O)N3CCc4ccccc4C3)O[C@H](CO)[C@@H]1O2)c1ccc2c(c1)OCO2	·	–	48	–	–	·
O=C(NN=C1CCC(=NNC(=O)c2ccccn2)CC1)c1ccccn1	–	–	66	–	·	–
COc1ccc(OC)c(S(=O)(=O)Nc2cc3c4c(c2)CCC(=O)N4CCC3)c1	–	·	–	–	138	–

From PubChem BioAssay
